Assay results taken from ChEMBL document CHEMBL4715736, “Identification of anticancer agents based on the thieno[2,3-b]pyridine and 1H-pyrazole molecular scaffolds” (2016).

Columns and labels:
Assay type in all cases: functional
Details in all cases: read-out: Activity
LOX IMVI = assay: Growth inhibition of human LOX IMVI cells assessed as cell growth at 10 uM incubated for 48 hrs by sulforhodamine B assay relative to control
Procedure, shortened: (§1)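 Submitted to the NCI Developmental Therapeutics Program for the NCI60 human tumour cell line panel. First screen at a single 10 µM concentration. Read-out is growth relative to untreated control cells set at 100%.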

SR = assay: Growth inhibition of human SR cells assessed as cell growth at 10 uM incubated for 48 hrs by sulforhodamine B assay relative to control
Procedure, shortened: (§2)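 Run by the NCI Developmental Therapeutics Program as part of its 60-line human tumour panel. Each compound tested at a single 10 µM dose. Growth expressed as % relative to untreated control cells (100%).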

HOP-62 = assay: Growth inhibition of human HOP-62 cells assessed as cell growth at 10 uM incubated for 48 hrs by sulforhodamine B assay relative to control; procedure, shortened: as §1
NCI-H23 = assay: Growth inhibition of human NCI-H23 cells assessed as cell growth at 10 uM incubated for 48 hrs by sulforhodamine B assay relative to control; procedure, shortened: as §1
SF-268 = assay: Growth inhibition of human SF-268 cells assessed as cell growth at 10 uM incubated for 48 hrs by sulforhodamine B assay relative to control; procedure, shortened: as §2
CAKI-1 = assay: Growth inhibition of human CAKI-1 cells assessed as cell growth at 10 uM incubated for 48 hrs by sulforhodamine B assay relative to control
Procedure, shortened: (§3)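 NCI Developmental Therapeutics Program NCI60 panel. Compounds that were active in the 10 µM one-dose screen went on to dose–response testing. Growth at each concentration is expressed relative to untreated control (100%). GI50 (concentration giving 50% of maximal inhibition of proliferation) and TGI (concentration giving total growth inhibition) were derived from the curves.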

CCRF-CEM = assay: Growth inhibition of human CCRF-CEM cells assessed as cell growth at 10 uM incubated for 48 hrs by sulforhodamine B assay relative to control; procedure, shortened: as §3
SW-620 = assay: Growth inhibition of human SW-620 cells assessed as cell growth at 10 uM incubated for 48 hrs by sulforhodamine B assay relative to control; procedure, shortened: as §2
UACC-257 = assay: Growth inhibition of human UACC-257 cells assessed as cell growth at 10 uM incubated for 48 hrs by sulforhodamine B assay relative to control; procedure, shortened: as §2
NCI-H322M = assay: Growth inhibition of human NCI-H322M cells assessed as cell growth at 10 uM incubated for 48 hrs by sulforhodamine B assay relative to control; procedure, shortened: as §1
SK-MEL-2 = assay: Growth inhibition of human SK-MEL-2 cells assessed as cell growth at 10 uM incubated for 48 hrs by sulforhodamine B assay relative to control; procedure, shortened: as §2
OVCAR-5 = assay: Growth inhibition of human OVCAR-5 cells assessed as cell growth at 10 uM incubated for 48 hrs by sulforhodamine B assay relative to control; procedure, shortened: as §2
TK-10 = assay: Growth inhibition of human TK-10 cells assessed as cell growth at 10 uM incubated for 48 hrs by sulforhodamine B assay relative to control; procedure, shortened: as §2
K562 = assay: Growth inhibition of human K562 cells assessed as cell growth at 10 uM incubated for 48 hrs by sulforhodamine B assay relative to control; procedure, shortened: as §1
NCI-H522 = assay: Growth inhibition of human NCI-H522 cells assessed as cell growth at 10 uM incubated for 48 hrs by sulforhodamine B assay relative to control; procedure, shortened: as §1
IGROV-1 = assay: Growth inhibition of human IGROV-1 cells assessed as cell growth at 10 uM incubated for 48 hrs by sulforhodamine B assay relative to control; procedure, shortened: as §1
UACC-62 = assay: Growth inhibition of human UACC-62 cells assessed as cell growth at 10 uM incubated for 48 hrs by sulforhodamine B assay relative to control; procedure, shortened: as §2
MDA-MB-231 = assay: Growth inhibition of human MDA-MB-231 cells assessed as cell growth at 10 uM incubated for 48 hrs by sulforhodamine B assay relative to control; procedure, shortened: as §1
NCI-H226 = assay: Growth inhibition of human NCI-H226 cells assessed as cell growth at 10 uM incubated for 48 hrs by sulforhodamine B assay relative to control; procedure, shortened: as §1
SK-MEL-28 = assay: Growth inhibition of human SK-MEL-28 cells assessed as cell growth at 10 uM incubated for 48 hrs by sulforhodamine B assay relative to control; procedure, shortened: as §2
SNB-75 = assay: Growth inhibition of human SNB-75 cells assessed as cell growth at 10 uM incubated for 48 hrs by sulforhodamine B assay relative to control; procedure, shortened: as §2
RPMI-8226 = assay: Growth inhibition of human RPMI-8226 cells assessed as cell growth at 10 uM incubated for 48 hrs by sulforhodamine B assay relative to control; procedure, shortened: as §2
Hs-578T = assay: Growth inhibition of human Hs-578T cells assessed as cell growth at 10 uM incubated for 48 hrs by sulforhodamine B assay relative to control; procedure, shortened: as §1

Question: CC1(C)CCc2cc(-c3ccn(S(=O)(=O)c4ccc(C(C)(C)C)cc4)n3)ccc2O1 was tested. Which growth at 10 µM (LOX IMVI) did it give?
Answer: 96.5%

Question: What about the growth at 10 µM (SR) of the same compound?
Answer: 77.8%

Question: What about the growth at 10 µM (HOP-62) of the same compound?
Answer: 120%

Question: And the growth at 10 µM (NCI-H23)?
Answer: 83.8%

Question: And the growth at 10 µM (SF-268)?
Answer: 92.1%

Question: What about the growth at 10 µM (CAKI-1) of the same compound?
Answer: 68.9%

Question: And the growth at 10 µM (CCRF-CEM)?
Answer: 74.4%

Question: And the growth at 10 µM (SW-620)?
Answer: 89.7%

Question: And the growth at 10 µM (UACC-257)?
Answer: 63%

Question: What about the growth at 10 µM (NCI-H322M) of the same compound?
Answer: 95.6%

Question: What about the growth at 10 µM (SK-MEL-2) of the same compound?
Answer: 58.2%

Question: And the growth at 10 µM (OVCAR-5)?
Answer: 99.6%

Question: What about the growth at 10 µM (TK-10) of the same compound?
Answer: 84.3%

Question: And the growth at 10 µM (K562)?
Answer: 72.2%

Question: And the growth at 10 µM (NCI-H522)?
Answer: 66.5%

Question: What about the growth at 10 µM (IGROV-1) of the same compound?
Answer: 93.3%

Question: And the growth at 10 µM (UACC-62)?
Answer: 70.4%

Question: What about the growth at 10 µM (MDA-MB-231) of the same compound?
Answer: 78.4%

Question: And the growth at 10 µM (NCI-H226)?
Answer: 70.5%

Question: And the growth at 10 µM (SK-MEL-28)?
Answer: 92.8%

Question: What about the growth at 10 µM (SNB-75) of the same compound?
Answer: 100%

Question: And the growth at 10 µM (RPMI-8226)?
Answer: 65.1%

Question: And the growth at 10 µM (Hs-578T)?
Answer: 97.8%

Question: What does the source list for COc1ccc(-c2ccn(S(=O)(=O)c3ccc(C)cc3)n2)cc1?
Answer: growth at 10 µM (LOX IMVI): 84.2%; growth at 10 µM (SR): 79.2%; growth at 10 µM (HOP-62): 108%; growth at 10 µM (NCI-H23): 67.9%; growth at 10 µM (SF-268): 95.9%; growth at 10 µM (CAKI-1): 69.5%; growth at 10 µM (CCRF-CEM): 85.7%; growth at 10 µM (SW-620): 90.2%; growth at 10 µM (UACC-257): 79.9%; growth at 10 µM (NCI-H322M): 96.7%; growth at 10 µM (OVCAR-5): 112%; growth at 10 µM (K562): 75.4%; growth at 10 µM (IGROV-1): 81.5%; growth at 10 µM (UACC-62): 70.9%; growth at 10 µM (MDA-MB-231): 89.2%; growth at 10 µM (NCI-H226): 68.5%; growth at 10 µM (SK-MEL-28): 103%; growth at 10 µM (SNB-75): 92.5%; growth at 10 µM (RPMI-8226): 69%; growth at 10 µM (Hs-578T): 96%

Question: What does the source list for CC(=O)Nc1ccc(S(=O)(=O)n2ccc(-c3ccc4c(c3)CCC(C)(C)O4)n2)cc1?
Answer: growth at 10 µM (LOX IMVI): 64.1%; growth at 10 µM (SR): 56.4%; growth at 10 µM (HOP-62): 94.4%; growth at 10 µM (NCI-H23): 56.6%; growth at 10 µM (SF-268): 77.2%; growth at 10 µM (CAKI-1): 48.8%; growth at 10 µM (CCRF-CEM): 55.4%; growth at 10 µM (SW-620): 82.5%; growth at 10 µM (UACC-257): 46%; growth at 10 µM (NCI-H322M): 89%; growth at 10 µM (SK-MEL-2): 53.5%; growth at 10 µM (OVCAR-5): 96.3%; growth at 10 µM (TK-10): 55.1%; growth at 10 µM (K562): 36.7%; growth at 10 µM (NCI-H522): 54%; growth at 10 µM (IGROV-1): 68%; growth at 10 µM (UACC-62): 62.4%; growth at 10 µM (MDA-MB-231): 88.6%; growth at 10 µM (NCI-H226): 52.4%; growth at 10 µM (SK-MEL-28): 93.1%; growth at 10 µM (SNB-75): 81.5%; growth at 10 µM (RPMI-8226): 43.7%; growth at 10 µM (Hs-578T): 102%

Question: COc1ccc(S(=O)(=O)n2ccc(-c3ccc(OC(C)C)cc3)n2)cc1 was tested. Which growth at 10 µM (LOX IMVI) did it give?
Answer: 94.1%

Question: What about the growth at 10 µM (SR) of the same compound?
Answer: 75.7%

Question: What about the growth at 10 µM (HOP-62) of the same compound?
Answer: 126%

Question: What about the growth at 10 µM (NCI-H23) of the same compound?
Answer: 83.8%

Question: And the growth at 10 µM (SF-268)?
Answer: 100%

Question: And the growth at 10 µM (CAKI-1)?
Answer: 66%

Question: What about the growth at 10 µM (CCRF-CEM) of the same compound?
Answer: 72.6%

Question: What about the growth at 10 µM (SW-620) of the same compound?
Answer: 86.3%

Question: What about the growth at 10 µM (UACC-257) of the same compound?
Answer: 99.2%

Question: And the growth at 10 µM (NCI-H322M)?
Answer: 99.3%

Question: And the growth at 10 µM (OVCAR-5)?
Answer: 80.7%

Question: What about the growth at 10 µM (K562) of the same compound?
Answer: 53.6%

Question: And the growth at 10 µM (IGROV-1)?
Answer: 91%

Question: And the growth at 10 µM (UACC-62)?
Answer: 64.1%

Question: What about the growth at 10 µM (MDA-MB-231) of the same compound?
Answer: 93%

Question: And the growth at 10 µM (NCI-H226)?
Answer: 78.8%

Question: What about the growth at 10 µM (SK-MEL-28) of the same compound?
Answer: 95.3%

Question: And the growth at 10 µM (SNB-75)?
Answer: 96.9%

Question: And the growth at 10 µM (RPMI-8226)?
Answer: 70.7%

Question: And the growth at 10 µM (Hs-578T)?
Answer: 95.5%

Question: CC1(C)CCc2cc(-c3ccn(S(=O)(=O)c4ccc(C(F)(F)F)cc4)n3)ccc2O1 was tested. Which growth at 10 µM (LOX IMVI) did it give?
Answer: 98.6%

Question: What about the growth at 10 µM (SR) of the same compound?
Answer: 69.8%

Question: And the growth at 10 µM (HOP-62)?
Answer: 119%

Question: What about the growth at 10 µM (NCI-H23) of the same compound?
Answer: 83.1%

Question: What about the growth at 10 µM (SF-268) of the same compound?
Answer: 104%

Question: And the growth at 10 µM (CAKI-1)?
Answer: 76.7%

Question: What about the growth at 10 µM (CCRF-CEM) of the same compound?
Answer: 82.8%

Question: And the growth at 10 µM (SW-620)?
Answer: 90.2%

Question: And the growth at 10 µM (UACC-257)?
Answer: 86.8%

Question: What about the growth at 10 µM (NCI-H322M) of the same compound?
Answer: 105%

Question: What about the growth at 10 µM (OVCAR-5) of the same compound?
Answer: 95.7%

Question: What about the growth at 10 µM (K562) of the same compound?
Answer: 76.8%

Question: What about the growth at 10 µM (IGROV-1) of the same compound?
Answer: 89.3%

Question: What about the growth at 10 µM (UACC-62) of the same compound?
Answer: 83.5%

Question: What about the growth at 10 µM (MDA-MB-231) of the same compound?
Answer: 112%

Question: And the growth at 10 µM (NCI-H226)?
Answer: 75.6%

Question: And the growth at 10 µM (SK-MEL-28)?
Answer: 99.6%

Question: What about the growth at 10 µM (SNB-75) of the same compound?
Answer: 93.5%

Question: What about the growth at 10 µM (RPMI-8226) of the same compound?
Answer: 76.6%

Question: What about the growth at 10 µM (Hs-578T) of the same compound?
Answer: 101%
